Consider seven compounds from ChEMBL document CHEMBL2331369, “Transport by OATP1B1 and OATP1B3 enhances the cytotoxicity of epigallocatechin 3-O-gallate and several quercetin derivatives” (J Nat Prod, 2013).

Active and inactive are the calls of the source. The rule behind the calls is not given here.

Data set [1] concerns CHO. Briefly: Cytotoxicity against wild type CHO cells after 48 hrs by […] CellTiter-Glo assay. The following applies: for Activity: chinese hamster, cho; for IC50: Cricetulus griseus, CHO. Format: cell-based, Cricetulus griseus. The method, boiled down:
(§1)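 Seeded at 1600 cells/well, 24 h culture, then 5 mM sodium butyrate induction for 24 h. Cells then exposed to a range of compound concentrations for 48 h in medium with 10% FBS. CellTiter-Glo readout, expressed as percent of DMSO control. IC50 from at least three independent experiments, mean ± SEM.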
A general note: ATP-based viability assays read luminescence as a measure of living cells.

Data set [2] concerns CHO. Briefly: Cytotoxicity against CHO cells expressing OATP1B1*1b after 48 hrs by […] CellTiter-Glo assay. The following applies: Cricetulus griseus. Format: functional, cell-based. Put shortly:
as §1

The test system of data set [3] is CHO. The experiment in a line: Inhibition of OATP1B3 haplotype 1 (unknown origin) expressed in CHO cells assessed as reduction of [3H]estrone-3-sulfate at 50 uM after 20 seconds. Format: cell-based. The following applies: Homo sapiens. Put shortly: (§2)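 Uptake in stably transfected CHO cells grown with 10% FBS. Test compound at 50 μM with 1% DMSO as control. Substrates 0.1 μM E3S or E17βG for 20 s, or 0.5 μM DHEAS for 5 min, all at 37 °C. Net OATP uptake is taken as the wild-type CHO signal subtracted. Values are percent of DMSO control, mean ± SEM of one representative of three experiments.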

For data set [4], the system named is CHO. Briefly: Inhibition of OATP1B3 haplotype 1 (unknown origin) expressed in CHO cells assessed as reduction of [3H]dehydroepiandrosterone sulfate at 50 uM after 5 mins. Format: cell-based. As to conditions: Homo sapiens. The method, boiled down:
as §2

For data set [5], the system named is CHO. The experiment in a line: Inhibition of OATP1B3 haplotype 1 (unknown origin) expressed in CHO cells assessed as reduction of [3H]estradiol 17beta-glucuronide at 50 uM after 20 seconds. The following applies: Homo sapiens. Format: cell-based. Put shortly: as §2
In data set [6] the test system is CHO. The experiment in a line: Cytotoxicity against CHO cells expressing OATP1B3 haplotype 1 after 48 hrs by […] CellTiter-Glo assay. It is filed as functional, cell-based. The following applies: Cricetulus griseus. The method, boiled down: as §1
Data set [7] concerns CHO. Briefly: Inhibition of OATP1B1*1b (unknown origin) expressed in CHO cells assessed as reduction of [3H]estradiol 17beta-glucuronide at 50 uM after 20 seconds. It is filed as cell-based. As to conditions: Homo sapiens. Put shortly: as §2
Data set [8] concerns CHO. Briefly: Cell cycle arrest in CHO cells expressing OATP1B3 haplotype 1 assessed as accumulation at G0/G1 phase at 10 uM after 48 hrs using propidium iodide staining by flow cytometry. The following applies: Cricetulus griseus.
Data set [9] concerns CHO. Briefly: Induction of apoptosis in CHO cells expressing OATP1B3 haplotype 1 at 10 uM after 48 hrs using propidium iodide and FITC Annexin V staining by flow cytometry. Format: functional, Cricetulus griseus. Put shortly: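 Seeded at 90 000 cells/well for 24 h, then 5 mM sodium butyrate for 24 h, then 10 μM compound for 48 h. Medium and washes pooled with trypsinized cells, spun at 300g for 5 min. Stained with FITC Annexin V plus 4 μg/mL propidium iodide for 20 min in the dark, then flow cytometry. DMSO control; three independent experiments averaged.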
On the technique in general: Flow cytometry measures light scatter and fluorescence of single cells or particles in a stream.

The test system of data set [10] is CHO. The experiment in a line: Inhibition of OATP1B1*1b (unknown origin) expressed in CHO cells assessed as reduction of [3H]dehydroepiandrosterone sulfate at 50 uM after 5 mins. Format: cell-based. The following applies: Homo sapiens. The method, boiled down:
as §2

Data set [11] relates to CHO. The experiment in a line: Inhibition of OATP1B1*1b (unknown origin) expressed in CHO cells assessed as reduction of [3H]estrone-3-sulfate at 50 uM after 20 seconds. Format: cell-based. As to conditions: Homo sapiens. The method, boiled down: as §2
For data set [12], the system named is CHO. The experiment in a line: Cell cycle arrest in CHO cells expressing OATP1B3 haplotype 1 assessed as accumulation at G0/G1 phase at 1 uM after 48 hrs using propidium iodide and FITC Annexin V staining by flow cytometry. Format: functional, cell-based. The following applies: Cricetulus griseus. The method, boiled down:
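Cells plated at 90 000/well for 24 h, held 36 h serum-free to synchronize in G0, induced 24 h with 5 mM sodium butyrate, then compound for 48 h. Fixed in 70% ice-cold ethanol at 4 °C overnight, then 40 min in PBS with 25 μg/mL RNase and 12.5 μg/mL propidium iodide. DNA content by flow cytometry; two independent experiments averaged.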

For data set [13], the target named is T1, Albumin (Homo sapiens, UniProt P02768). The experiment in a line: Binding affinity to human serum albumin at 10 uM. It is filed as ADME. The following applies: isolated protein.
T1 sequence (P02768 whole entry): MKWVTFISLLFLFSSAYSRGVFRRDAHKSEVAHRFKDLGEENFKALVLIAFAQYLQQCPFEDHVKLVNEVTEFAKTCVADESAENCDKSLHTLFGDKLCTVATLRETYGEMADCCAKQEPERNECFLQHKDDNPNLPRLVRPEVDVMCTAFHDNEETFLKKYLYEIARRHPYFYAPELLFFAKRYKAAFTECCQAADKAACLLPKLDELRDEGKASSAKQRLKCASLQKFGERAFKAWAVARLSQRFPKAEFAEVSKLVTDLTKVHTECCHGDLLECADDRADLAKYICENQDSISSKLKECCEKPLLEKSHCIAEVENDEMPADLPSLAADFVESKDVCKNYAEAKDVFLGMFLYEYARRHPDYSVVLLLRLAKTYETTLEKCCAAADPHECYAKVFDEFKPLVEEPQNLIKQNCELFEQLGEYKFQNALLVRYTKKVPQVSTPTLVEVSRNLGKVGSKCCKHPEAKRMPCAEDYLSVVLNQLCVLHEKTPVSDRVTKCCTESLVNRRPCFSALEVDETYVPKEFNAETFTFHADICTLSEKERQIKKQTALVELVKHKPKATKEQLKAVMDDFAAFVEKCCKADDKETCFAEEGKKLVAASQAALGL
A further data set concerns Plasma. Briefly: Plasma concentration in human at 1600 mg. Format: ADME, cell-free.
The test system of data set [14] is CHO. Briefly: Induction of apoptosis in CHO cells expressing OATP1B3 haplotype 1 at 1 uM after 48 hrs using propidium iodide and FITC Annexin V staining by flow cytometry. Format: functional, Cricetulus griseus. Put shortly: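 Wild-type and OATP1B3 CHO cells plated at 90 000/well for 24 h, induced 24 h with 5 mM sodium butyrate, then compound 48 h (DMSO control). Medium and trypsinized cells pooled, spun 5 min at 300g, PBS-washed. Stained 20 min in the dark with FITC Annexin V and 4 μg/mL propidium iodide, then flow cytometry. Two independent experiments, values averaged.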

The test system of data set [15] is CHO. Briefly: Cytotoxicity against CHO cells expressing OATP1B1*1b after 48 hrs by […] CellTiter-Glo assay relative to wild type CHO cells. It is filed as functional, Cricetulus griseus. The method, boiled down:
(§3)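 CHO cells stably expressing OATP1B1*1b or OATP1B3, and wild-type CHO, in DMEM with 10% FBS. Seeded at 1600 cells/well and cultured 24 h. Then 24 h with 5 mM sodium butyrate to induce expression, then graded compound concentrations for 48 h. Viability read by CellTiter-Glo as percent of DMSO control. IC50 from mean ± SEM of at least three independent experiments.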

Data set [16] has as its target T1, Albumin. Briefly: Binding affinity to human serum albumin at 1 uM. Format: ADME. As to conditions: isolated protein.
For data set [17], the system named is CHO. The experiment in a line: Cytotoxicity against CHO cells expressing OATP1B3 haplotype 1 after 48 hrs by […] CellTiter-Glo assay relative to wild type CHO cells. It is filed as functional, Cricetulus griseus. Put shortly: as §3
Data set [18] deals with CHO. Briefly: Activation of OATP1B3 haplotype 1 (unknown origin) expressed in CHO cells assessed as increase of [3H]estradiol 17beta-glucuronide at 50 uM after 20 seconds relative to control. It is filed as cell-based. As to conditions: Homo sapiens. Put shortly: as §2
Data set [19] relates to CHO. Briefly: Activation of OATP1B3 haplotype 1 (unknown origin) expressed in CHO cells assessed as increase at 50 uM after relative to control. As to conditions: Homo sapiens.

As to `NCCCOc1cc(-c2oc3cc(O)cc(O)c3c(=O)c2O)ccc1O`, in the data set on CHO [1], the Activity entry is listed as “Non-toxic”. Moreover, the outcome with CHO [2] and in the data set with CHO [6] was inactive. In addition, the inhibition entry with CHO [3], with CHO [4] and in the data set with CHO [5] was “Active” throughout.
As a reminder, the IC50 is the point on the concentration scale where inhibition reaches its midpoint. Read a low IC50 as greater potency in that assay. Turning to `Nc1ccc(C(=O)Oc2c(-c3ccc(O)c(O)c3)oc3cc(O)cc(O)c3c2=O)cc1O`, the inhibition entry in the data set on CHO [7], in the data set with CHO [10], with CHO [3], with CHO [4], in the data set with CHO [5] and with CHO [11] was “Active” throughout. Moreover, the result in the data set on CHO [8] and in the data set on CHO [2] was inactive. Moreover, the values for the Activity result with CHO [1] and in the data set on CHO [9] were “Non-toxic” and 70%, respectively. In the data set on CHO [6], this compound displayed an IC50 of 4.1 µM.
As for `O=C(Oc1c(-c2ccc(O)c(O)c2)oc2cc(O)cc(O)c2c1=O)c1cc(O)c(O)c(O)c1`, the inhibition entry with CHO [7], in the data set with CHO [10], with CHO [3], in the data set with CHO [4], in the data set on CHO [5] and with CHO [11] was “Active” in each case. In addition, the outcome in the data set with CHO [8] was inactive. The Activity entry in the data set with CHO [1] is “Non-toxic”; with CHO [9], 32%. Also, the figures for the IC50 with CHO [2] and in the data set with CHO [6] were 3.5 µM and 3.8 µM, respectively.
As to `O=C(O[C@@H]1Cc2c(O)cc(O)cc2O[C@@H]1c1cc(O)c(O)c(O)c1)c1cc(O)c(O)c(O)c1` [EPIGALOCATECHIN GALLATE], the outcome with CHO [12] was Active. The half-maximal inhibitory concentration (IC50) with CHO [1] was 271 µM; with CHO [2], 7.7 µM; with CHO [6], 3.2 µM. The figures for the Activity on Albumin [13], in the data set on CHO [14] and at Albumin [16] were 85%, 15% and 99%, respectively. The same compound displayed a concentration with Plasma of 11.3 µM. In addition, the “fold change (FC)” value in the data set with CHO [15] came out at 35; with CHO [17], 85.
For `CCCOc1cc(O)cc2oc(-c3ccc(O)c(O)c3)c(O)c(=O)c12`, the inhibition result in the data set on CHO [7], in the data set with CHO [10], in the data set on CHO [4] and with CHO [11] was “Active” each time. Besides, the IC50 with CHO [1] was 111 µM; in the data set with CHO [2], 42.6 µM; with CHO [6], 11.8 µM. Moreover, the fold change (FC) with CHO [18] worked out at 3.
On to `Nc1cc(C(=O)Oc2c(-c3ccc(O)c(O)c3)oc3cc(O)cc(O)c3c2=O)ccc1O`, for which the Activity result in the data set with CHO [1] is listed as “Non-toxic”. Besides, the outcome with CHO [2] and in the data set with CHO [6] was inactive. Besides, the outcome in the data set with CHO [19] was Active.
As to `O=C(Oc1cc(-c2oc3cc(O)cc(O)c3c(=O)c2O)ccc1O)c1cc(O)c(O)c(O)c1`, the inhibition entry with CHO [7], in the data set on CHO [10], in the data set on CHO [3], in the data set on CHO [4], in the data set with CHO [5] and in the data set on CHO [11] was “Active” throughout. Besides, the Activity result in the data set with CHO [1] is “Non-toxic”. The values for the IC50 with CHO [2] and in the data set on CHO [6] were 7.9 µM and 6.8 µM, respectively.
